Source: ChEMBL document CHEMBL4359812, “Nitric Oxide-Releasing Selective Estrogen Receptor Modulators: A Bifunctional Approach to Improve the Therapeutic Index” (J Med Chem, 2019)
Active and inactive are the calls of the source. The rule behind the calls is not given here.

Tests used:
[1] = Drug metabolism in pH 7.5 PBS assessed as free nitrite level at 50 uM measured after 90 mins in presence of L-cysteine by 2,3-diaminonaphthalene-based fluorescence assay
Procedure, shortened: (§1)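 Compound incubated 90 min at 37 °C in PBS pH 7.5 alone, with human plasma, with 50 μM K3[Fe(CN)6], or with 5 mM L-cysteine. Nitrite reacted with 2,3-diaminonaphthalene under acid to give fluorescent naphthotriazole; HgCl2 added to release S-nitrosothiol-bound NO. Release given as % of 1 mol NO/mol compound; 3−4 experiments in duplicate (n = 6−8), mean ± SEM.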

[2] = Drug metabolism in pH 7.5 PBS assessed as nitric oxide release at 50 uM measured after 90 mins in presence of K3[Fe(CN)6] by 2,3-diaminonaphthalene-based fluorescence assay; procedure, shortened: as §1
[3] = Drug metabolism in pH 7.5 PBS assessed as S-nitroso-thiol level at 50 uM measured after 90 mins in presence of L-cysteine by 2,3-diaminonaphthalene-based fluorescence assay; procedure, shortened: as §1
[4] = Drug metabolism in pH 7.5 PBS assessed as nitric oxide release at 50 uM measured after 90 mins in presence of L-cysteine by 2,3-diaminonaphthalene-based fluorescence assay; procedure, shortened: as §1
[5] = Drug metabolism in pH 7.5 PBS assessed as nitric oxide release at 50 uM measured after 90 mins in presence of […] by 2,3-diaminonaphthalene-based fluorescence assay
Estrogen receptor beta = Estrogen receptor beta (Homo sapiens, UniProt Q92731)
Sequence of Estrogen receptor beta (Q92731 whole entry): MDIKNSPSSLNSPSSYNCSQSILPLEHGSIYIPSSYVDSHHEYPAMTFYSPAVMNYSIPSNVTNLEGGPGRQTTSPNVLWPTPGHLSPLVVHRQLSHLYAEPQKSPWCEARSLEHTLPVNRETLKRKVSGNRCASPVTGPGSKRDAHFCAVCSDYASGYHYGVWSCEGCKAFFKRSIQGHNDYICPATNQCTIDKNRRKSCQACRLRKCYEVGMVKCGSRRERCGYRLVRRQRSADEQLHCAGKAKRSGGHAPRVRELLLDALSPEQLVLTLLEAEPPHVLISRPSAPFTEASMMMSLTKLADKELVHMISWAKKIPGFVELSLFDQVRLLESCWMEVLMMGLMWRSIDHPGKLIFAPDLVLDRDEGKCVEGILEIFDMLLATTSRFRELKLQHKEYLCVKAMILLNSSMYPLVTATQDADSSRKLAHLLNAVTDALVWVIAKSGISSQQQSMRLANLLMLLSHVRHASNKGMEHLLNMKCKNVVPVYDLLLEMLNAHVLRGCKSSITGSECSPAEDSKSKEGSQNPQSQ

MEL-JUSO [6] = assay: Antiproliferative activity against human MelJuSo cells assessed as cell viability at 50 uM measured after 24 hrs by celltiter-blue assay relative to control; assay type: functional; details: read-out: Activity
Procedure, shortened: (§2)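 Human melanoma cells seeded at 8.5 × 10^4 cells/well in 96-well plates and treated 24 h with test compound (up to 50 μM) against a DMSO control; viability read as in the group's earlier method. Three to five independent experiments (n = 9−15); mean ± SEM, ANOVA with Bonferroni post hoc test vs DMSO.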

A2058 [7] = assay: Antiproliferative activity against human A2058 cells assessed as cell viability at 50 uM measured after 24 hrs by celltiter-blue assay relative to control; assay type: functional; details: A2058, 24 h, read-out: Activity; procedure, shortened: as §2
Estrogen receptor = biological target: T1, Estrogen receptor (Homo sapiens, UniProt P03372)
T1 sequence (P03372 whole entry): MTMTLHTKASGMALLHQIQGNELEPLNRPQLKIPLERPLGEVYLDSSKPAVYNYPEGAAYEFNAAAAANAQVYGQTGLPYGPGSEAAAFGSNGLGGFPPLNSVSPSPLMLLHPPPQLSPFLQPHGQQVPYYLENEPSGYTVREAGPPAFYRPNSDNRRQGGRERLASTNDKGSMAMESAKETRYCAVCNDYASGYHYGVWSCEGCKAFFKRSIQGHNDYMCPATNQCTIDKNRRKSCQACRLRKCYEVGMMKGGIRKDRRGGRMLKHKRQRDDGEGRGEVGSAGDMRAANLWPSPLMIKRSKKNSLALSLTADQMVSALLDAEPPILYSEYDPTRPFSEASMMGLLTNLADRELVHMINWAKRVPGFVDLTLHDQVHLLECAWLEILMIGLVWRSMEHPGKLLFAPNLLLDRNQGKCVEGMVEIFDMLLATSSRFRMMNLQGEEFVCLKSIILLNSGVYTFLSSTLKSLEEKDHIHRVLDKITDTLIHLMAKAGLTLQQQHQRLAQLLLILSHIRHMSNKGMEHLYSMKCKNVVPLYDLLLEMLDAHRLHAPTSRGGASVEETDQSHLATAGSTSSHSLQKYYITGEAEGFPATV

A2058 [8] = assay: Antiproliferative activity against human A2058 cells assessed as reduction in cell viability measured after 24 hrs by celltiter-blue assay; assay type: functional, cell-based; details: A2058, 24 h; procedure, shortened: as §2
MEL-JUSO [9] = assay: Antiproliferative activity against human MelJuSo cells assessed as reduction in cell viability measured after 24 hrs by celltiter-blue assay; assay type: functional, cell-based; procedure, shortened: as §2
MCF7 [10] = assay: Antiproliferative activity against human MCF7 cells assessed as cell viability at 50 uM measured after 24 hrs by celltiter-blue assay relative to control; assay type: functional; details: MCF7, 24 h, read-out: Activity
Procedure, shortened: (§3)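 Breast adenocarcinoma lines: MCF-7 grown in Leibovitz's L-15 with 10% FCS and 1% pen/strep without CO2; MDA-MB-231 grown in DMEM with 10% FCS and 1% pen/strep at 5% CO2; both at 37 °C. Viability measured after 24 h treatment at 50 μM vs DMSO. Three independent experiments (n = 9); mean ± SEM, ANOVA/Bonferroni.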

HUVEC [11] = assay: (§4) Cytotoxicity against HUVEC assessed as cell viability at 50 uM measured after 24 hrs by celltiter-blue assay; assay type: cell-based; details: human, huvec, 24 h, 50 µM; BLD = below limit of detection
Procedure, shortened: (§5)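 HUVEC grown in endothelial cell growth medium at 37 °C, seeded at 7 × 10^4 cells/well in 96-well plates, treated 24 h with test compound up to 50 μM, DMSO as control; viability read as in the group's earlier method.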

[12] = Retention time of the compound in human whole blood by HPLC analysis; assay type: ADME, tissue-based
Procedure, shortened: (§6)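 Compound incubated 0 to 6 h in human whole blood at 37 °C; proteins precipitated 1:2 (v/v); supernatant analysed by reversed-phase C18 HPLC at 254 nm, water/MeCN gradient with 0.1% TFA, 3.0 mL/min at 50 °C.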

MCF7 [13] = assay: Antiproliferative activity against human MCF7 cells assessed as reduction in number of proliferating cells measured after 48 hrs by cell counting analysis; assay type: functional, cell-based
Procedure, shortened: (§7)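 MCF-7 (L-15 with 10% FCS, no CO2) and MDA-MB-231 (DMEM with 10% FCS, 5% CO2) treated 48 h with test compound over a concentration range, DMSO as control; proliferating cells counted. Four independent experiments (n = 8); mean ± SEM, ANOVA with Bonferroni post hoc test vs DMSO.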

A2058 [14] = assay: Antiproliferative activity against human A2058 cells assessed as reduction in number of proliferating cells at 25 uM measured after 48 hrs by cell counting analysis; assay type: functional, cell-based
Procedure, shortened: (§8)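 A2058 cells plated at 0.5 × 10^6 (24 h) or 0.35 × 10^6 (48 h) per well, Mel-Juso at 0.6 × 10^6 or 0.45 × 10^6. After 24 h cells were treated with 0−50 μM, DMSO as control, then counted electronically after 24 or 48 h. Three independent experiments; mean ± SEM, ANOVA/Bonferroni vs DMSO.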

MEL-JUSO [15] = assay: Antiproliferative activity against human MelJuSo cells assessed as reduction in number of proliferating cells at 25 uM measured after 48 hrs by cell counting analysis; assay type: functional, cell-based; procedure, shortened: as §8
[16] = Effect on ER/PI3K pathway in HUVEC assessed as upregulation of COX2 expression measured after 24 hrs by Western blot analysis; assay type: ADME, cell-based; details: human
Procedure, shortened: (§9)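 HUVEC treated 24 h with test compounds at various concentrations, with tamoxifen or 17β-estradiol as references, vs DMSO; COX-2 protein detected by Western blotting. Four independent experiments.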

HUVEC [17] = assay: Cytotoxicity against HUVEC assessed as reduction in cell viability measured after 24 hrs by celltiter-blue assay; assay type: cell-based; details: Homo sapiens; procedure, shortened: as §5
[18] = Stability of the compound in human whole blood measured after 6 hrs by HPLC analysis; assay type: ADME, tissue-based; procedure, shortened: as §6
MDA-MB-231 [19] = assay: Antiproliferative activity against human MDA-MB-231 cells assessed as cell viability at 50 uM measured after 24 hrs by celltiter-blue assay relative to control; assay type: functional; details: MDA-MB-231, 24 h, read-out: Activity; procedure, shortened: as §3
MDA-MB-231 [20] = assay: Antiproliferative activity against human MDA-MB-231 cells assessed as reduction in number of proliferating cells measured after 48 hrs by cell counting analysis; assay type: functional, cell-based; procedure, shortened: as §7
[21] = Effect on ER/PI3K pathway in HUVEC assessed as change COX2 expression up to 1 uM measured after 24 hrs by Western blot analysis; assay type: ADME, cell-based; details: human; procedure, shortened: as §9
MEL-JUSO [22] = assay: Antiproliferative activity against human MelJuSo cells assessed as reduction in number of proliferating cells at 50 uM measured after 48 hrs by cell counting analysis; assay type: functional, cell-based; procedure, shortened: as §8
[23] = Drug metabolism in human whole blood assessed as nitric oxide release measured after 6 hrs by HPLC analysis; assay type: ADME, tissue-based; procedure, shortened: as §6
[24] = as §4; assay type: cell-based; details: human, HUVEC cells; read-out: Activity; procedure, shortened: as §5
[25] = Drug metabolism in human whole blood assessed as 5d formation measured after 6 hrs by HPLC analysis; assay type: ADME, tissue-based; procedure, shortened: as §6
A2058 [26] = assay: Antiproliferative activity against human A2058 cells assessed as reduction in number of proliferating cells at 50 uM measured after 48 hrs by cell counting analysis; assay type: functional, cell-based; procedure, shortened: as §8
[27] = Effect on ER/PI3K pathway in HUVEC assessed as upregulation of COX2 expression up to 20 uM measured after 24 hrs by Western blot analysis; assay type: ADME, cell-based; details: human; procedure, shortened: as §9

Compound | Drug metabolism [1] | Drug metabolism [2] | Drug metabolism [3] | Drug metabolism [4] | IC50 (Estrogen receptor beta) | viability at 50 µM (MEL-JUSO [6]) | viability at 50 µM (A2058 [7]) | IC50 (Estrogen receptor) | further results
O=S(=O)(NO)c1ccccc1 | 0.3% | 48.3% | 3.3% | 3.6% | – | – | – | – | Drug metabolism [5]: 33.5%
CS(=O)(=O)c1ccc(C(CCCCO)=C(c2ccccc2)c2ccccc2)cc1 | – | – | – | – | 1.4 µM | 68.6% | 106% | > 5 µM | –
CS(=O)(=O)c1ccc(C(CCCO[N+](=O)[O-])=C(c2ccc(F)cc2)c2ccc(F)cc2)cc1 | 0.1% | 0.1% | 1.9% | 2% | > 5 µM | 91.5% | 107% | > 5 µM | Drug metabolism [5]: 2.2%
CS(=O)(=O)c1ccc(C(CCCCO[N+](=O)[O-])=C(c2ccccc2)c2ccccc2)cc1 | 0.9% | 1.1% | 0.4% | 0.5% | 1.3 µM | 87.1% | 120% | > 5 µM | Drug metabolism [5]: 0.1%
CS(=O)(=O)c1ccc(C(CCCO)=C(c2ccc(F)cc2)c2ccc(F)cc2)cc1 | – | – | – | – | 3 µM | 31.4% | 47.6% | > 5 µM | EC50 (A2058 [8]): 27.5 µM; EC50 (MEL-JUSO [9]): 36.3 µM
CS(=O)(=O)c1ccc(C(CCCO)=C(c2ccccc2)c2ccccc2)cc1 | – | – | – | – | 1.5 µM | 52.7% | 63% | > 5 µM | –
CS(=O)(=O)c1ccc(C(CCCCO)=C(c2ccc(F)cc2)c2ccc(F)cc2)cc1 | – | – | – | – | 0.18 µM | 20.5% | 17% | > 5 µM | viability at 50 µM (MCF7 [10]): 72.2%; Activity (HUVEC [11]): Bld; Retention_time [12]: 14.5 min; Activity (MCF7 [13]): Dose-dependent effect; Activity (A2058 [14]): Active; Activity (MEL-JUSO [15]): Active; EC50 (A2058 [8]): 39.9 µM; Activity [16]: Dose-dependent effect; EC50 (HUVEC [17]): 19.6 µM; EC50 (MEL-JUSO [9]): 34.9 µM; Stability [18]: Stable; viability at 50 µM (MDA-MB-231 [19]): 86.4%; Activity (MDA-MB-231 [20]): Dose-dependent effect
CS(=O)(=O)c1ccc(C(CCCO[N+](=O)[O-])=C(c2ccccc2)c2ccccc2)cc1 | 0.7% | 1.5% | 1.3% | 2% | 2.7 µM | 96.5% | 117% | > 5 µM | –
CCCCC(=C(c1ccc(F)cc1)c1ccc(F)cc1)c1ccc(S(C)(=O)=O)cc1 | – | – | – | – | – | 75.4% | 117% | – | –
CC/C(=C(\c1ccccc1)c1ccc(OCCN(C)C)cc1)c1ccccc1 [TAMOXIFEN] | – | – | – | – | – | 1% | 1.8% | – | EC50 (A2058 [8]): 12.5 µM; Activity [21]: Active; EC50 (MEL-JUSO [9]): 14.6 µM
CS(=O)(=O)c1ccc(C(CCCCO[N+](=O)[O-])=C(c2ccc(F)cc2)c2ccc(F)cc2)cc1 | 0.4% | 2.5% | 3.4% | 3.8% | 0.2 µM | 101% | 106% | > 5 µM | viability at 50 µM (MCF7 [10]): 82.8%; Activity (MEL-JUSO [22]): inactive; Drug metabolism [23]: Metabolite_Detected; viability at 24 h, 50 µM [24]: 91.1%; Retention_time [12]: 16.4 min; Drug metabolism [25]: Metabolite_Detected; Activity (A2058 [26]): inactive; Activity [27]: Not Active; viability at 50 µM (MDA-MB-231 [19]): 91.3%
CC(=O)Oc1ccccc1C(=O)Oc1ccc(CO[N+](=O)[O-])cc1 | 0.8% | 0.2% | 3.6% | 4.4% | – | – | – | – | –
